{"source": "ChEMBL document CHEMBL1123723", "about": "“S-[(N,N'-diarylamidino)methyl] diethyldithiocarbamates and related amides as potential radioprotectants” (J Med Chem, 1987)", "key": {"[1]": {"test": "Antiradiation evaluation test was carried out in mice and lethal dose for antiradiation effect at 800 rads was evaluated by the x-ray.", "assay_type": "ADME, organism-based", "conditions": "mouse, in vivo"}, "Mus musculus [2]": {"system": "Mus musculus", "test": "Antiradiation evaluation test was carried out in mice and percent of survival of animals after 30-day was determined at lowest dose of 340 mg/kg required for the highest survival rate.", "assay_type": "functional", "conditions": "720 h"}, "Mus musculus [3]": {"species": "Mus musculus", "test": "Antiradiation evaluation test was carried out in mice and mean survival time(MST) for mice that died over a 30 day period was determined.", "assay_type": "functional", "in_short": "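Mice (strain \"H\", both sexes, 23-25 g, 20 per group) were given the drug as a methylcellulose/Tween-80 suspension and exposed to 800-rad X-rays at 96 rads/min alongside untreated controls. The value is the mean survival time of the mice that died within the 30-day observation period.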"}, "Mus musculus [4]": {"system": "Mus musculus", "test": "Antiradiation evaluation test was carried out in mice and percent of survival of animals after 30-day was determined at lowest dose of 210 mg/kg required for the highest survival rate.", "assay_type": "functional", "conditions": "720 h"}, "Mus musculus [5]": {"system": "Mus musculus", "test": "Antiradiation evaluation test was carried out in mice and percent of survival of animals after 30-day was determined at lowest dose of 150 mg/kg required for the highest survival rate.", "assay_type": "functional", "conditions": "720 h"}, "Mus musculus [6]": {"system": "Mus musculus", "test": "Antiradiation evaluation test was carried out in mice and percent of survival of animals after 30-day was determined at lowest dose of 125 mg/kg required for the highest survival rate.", "assay_type": "functional", "conditions": "720 h"}, "Mus musculus [7]": {"system": "Mus musculus", "test": "Antiradiation evaluation test was carried out in mice and percent of survival of animals after 30-day was determined at lowest dose of 250 mg/kg required for the highest survival rate.", "assay_type": "functional", "conditions": "720 h"}, "Mus musculus [8]": {"system": "Mus musculus", "test": "Antiradiation evaluation test was carried out in mice and percent of survival of animals after 30-day was determined at lowest dose of 360 mg/kg required for the highest survival rate.", "assay_type": "functional", "conditions": "720 h"}, "Mus musculus [9]": {"system": "Mus musculus", "test": "Antiradiation evaluation test was carried out in mice and percent of survival of animals after 30-day was determined at lowest dose of 280 mg/kg required for the highest survival rate.", "assay_type": "functional", "conditions": "720 h"}}}
{"smiles": "CCN(CC)C(=S)SC/C(=N\\c1ccc(OC)cc1)Nc1ccc(OC)cc1", "values": [{"measurement": "LD50", "setting": "[1]", "result": 1370, "unit": "mg/kg"}, {"measurement": "survival at 340 mg/kg", "setting": "Mus musculus [2]", "result": 60, "unit": "%"}, {"measurement": "MST", "setting": "Mus musculus [3]", "result": 14.3, "unit": "days"}]}
{"smiles": "CCN(CC)C(=S)SC/C(=N\\c1ccc(C)cc1)Nc1ccc(C)cc1", "values": [{"measurement": "LD50", "setting": "[1]", "result": 970, "unit": "mg/kg"}, {"measurement": "survival at 210 mg/kg", "setting": "Mus musculus [4]", "result": 0, "unit": "%"}, {"measurement": "MST", "setting": "Mus musculus [3]", "result": 6.1, "unit": "days"}]}
{"smiles": "CCN(CC)C(=S)SC/C(=N\\c1ccccc1)Nc1ccccc1", "values": [{"measurement": "LD50", "setting": "[1]", "result": 840, "unit": "mg/kg"}, {"measurement": "survival at 150 mg/kg", "setting": "Mus musculus [5]", "result": 5, "unit": "%"}, {"measurement": "MST", "setting": "Mus musculus [3]", "result": 8.1, "unit": "days"}]}
{"smiles": "CCN(CC)C(=S)SC/C(=N\\c1ccccc1)Nc1ccc(C)cc1", "values": [{"measurement": "LD50", "setting": "[1]", "result": 720, "unit": "mg/kg"}, {"measurement": "survival at 125 mg/kg", "setting": "Mus musculus [6]", "result": 10, "unit": "%"}, {"measurement": "MST", "setting": "Mus musculus [3]", "result": 9.6, "unit": "days"}]}
{"smiles": "CCN(CC)C(=S)SC/C(=N\\c1ccc(C)cc1)Nc1ccc(OC)cc1", "values": [{"measurement": "LD50", "setting": "[1]", "result": 970, "unit": "mg/kg"}, {"measurement": "survival at 250 mg/kg", "setting": "Mus musculus [7]", "result": 40, "unit": "%"}, {"measurement": "MST", "setting": "Mus musculus [3]", "result": 9.8, "unit": "days"}]}
{"smiles": "CCN(CC)C(=S)SC/C(=N\\c1ccccc1)Nc1ccc(OC)cc1", "values": [{"measurement": "LD50", "setting": "[1]", "result": 780, "unit": "mg/kg"}, {"measurement": "survival at 150 mg/kg", "setting": "Mus musculus [5]", "result": 10, "unit": "%"}, {"measurement": "MST", "setting": "Mus musculus [3]", "result": 10.8, "unit": "days"}]}
{"smiles": "CCOc1ccc(N/C(CSC(=S)N(CC)CC)=N/c2ccc(C)cc2)cc1", "values": [{"measurement": "LD50", "setting": "[1]", "result": 850, "unit": "mg/kg"}, {"measurement": "survival at 210 mg/kg", "setting": "Mus musculus [4]", "result": 25, "unit": "%"}, {"measurement": "MST", "setting": "Mus musculus [3]", "result": 10.5, "unit": "days"}]}
{"smiles": "CCOc1ccc(N/C(CSC(=S)N(CC)CC)=N/c2ccccc2)cc1", "values": [{"measurement": "LD50", "setting": "[1]", "result": 800, "unit": "mg/kg"}, {"measurement": "survival at 150 mg/kg", "setting": "Mus musculus [5]", "result": 35, "unit": "%"}, {"measurement": "MST", "setting": "Mus musculus [3]", "result": 9.1, "unit": "days"}]}
{"smiles": "CCOc1ccc(/N=C(\\CSC(=S)N(CC)CC)Nc2ccc(OCC)cc2)cc1", "values": [{"measurement": "LD50", "setting": "[1]", "result": 1240, "unit": "mg/kg"}, {"measurement": "survival at 360 mg/kg", "setting": "Mus musculus [8]", "result": 70, "unit": "%"}, {"measurement": "MST", "setting": "Mus musculus [3]", "result": 13.5, "unit": "days"}]}
{"smiles": "CCOc1ccc(N/C(CSC(=S)N(CC)CC)=N/c2ccc(OC)cc2)cc1", "values": [{"measurement": "LD50", "setting": "[1]", "result": 1270, "unit": "mg/kg"}, {"measurement": "survival at 280 mg/kg", "setting": "Mus musculus [9]", "result": 60, "unit": "%"}, {"measurement": "MST", "setting": "Mus musculus [3]", "result": 13.5, "unit": "days"}]}
